Results published in ChEMBL document CHEMBL5506013, “Mitochondria-Selective Dicationic Small-Molecule Ligand Targeting G-Quadruplex Structures for Human Colorectal Cancer Therapy” (J Med Chem, 2024).
Active and inactive are the calls of the source. The calls are words filed in the database; no cut-off is given here.

Tests used:
Quadruplex DNA [1] = assay: Binding affinity to mito 78 G4 DNA (unknown origin) assessed as dissociation constant measured upto 450 secs by surface plasmon resonance assay; assay type: nucleic-acid assay
[2] = (§1) Antiproliferative activity against human HFF-1 cells measured after 48 hrs by MTT assay; assay type: toxicity, cell-based; details: HFF-1 cells
Procedure, shortened: (§2)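 Cells exposed to the ligands for 48 h. Viability was read by MTT, and the IC50 was derived from the response.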

DNA = assay: Binding affinity to HP19 DNA (non-G4 DNA) (unknown origin) assessed as dissociation constant measured upto 450 secs by surface plasmon resonance assay; assay type: nucleic-acid assay
Procedure, shortened: (§3)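 Surface plasmon resonance in buffer at 25 °C. Four G4-mtDNAs (Mito 78, Mito 55, Mito 29, Mito 0.5-16) and the hairpin HP19 served as substrates. Kd was derived from the sensorgrams.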

HCT-116 = assay: Antiproliferative activity against human HCT-116 cells measured after 48 hrs by MTT assay; assay type: functional, cell-based; details: for IC50: HCT-116, 48 h; procedure, shortened: as §2
[3] = (§4) Antiproliferative activity against human BJ cells measured after 48 hrs by MTT assay; assay type: toxicity, cell-based; details: BJ cells; procedure, shortened: as §2
Quadruplex DNA [4] = assay: Binding affinity to mito 29 G4 DNA (unknown origin) assessed as dissociation constant measured upto 450 secs by surface plasmon resonance assay; assay type: nucleic-acid assay; procedure, shortened: as §3
HepG2 = assay: Antiproliferative activity against human HepG2 cells measured after 48 hrs by MTT assay; assay type: functional, cell-based; details: HepG2, 48 h; procedure, shortened: as §2
HeLa = assay: Antiproliferative activity against human HeLa cells measured after 48 hrs by MTT assay; assay type: functional, cell-based; procedure, shortened: as §2
Quadruplex DNA [5] = assay: Binding affinity to mito 55 G4 DNA (unknown origin) assessed as dissociation constant measured upto 450 secs by surface plasmon resonance assay; assay type: nucleic-acid assay; procedure, shortened: as §3
LoVo = assay: Antiproliferative activity against human LoVo cells measured after 48 hrs by MTT assay; assay type: functional, cell-based; procedure, shortened: as §2
PANC-1 = assay: Antiproliferative activity against human PANC-1 cells measured after 48 hrs by MTT assay; assay type: functional, cell-based; details: PANC-1, 48 h; procedure, shortened: as §2
MDA-MB-231 = assay: Antiproliferative activity against human MDA-MB-231 cells measured after 48 hrs by MTT assay; assay type: functional, cell-based; details: MDA-MB-231, 48 h; procedure, shortened: as §2
Quadruplex DNA [6] = assay: Binding affinity to mito 0.5-16 G4 DNA (unknown origin) assessed as dissociation constant measured upto 450 secs by surface plasmon resonance assay; assay type: nucleic-acid assay; procedure, shortened: as §3
HFF-1 = assay: as §1; assay type: toxicity, cell-based; details: hff-1, 48 h, time 48 hrs; procedure, shortened: as §2
Quadruplex DNA [7] = assay: Binding affinity to mito 78 G4 DNA (unknown origin) at 5 uM by fluorescence titration based analysis; assay type: nucleic-acid assay
Procedure, shortened: (§5)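 Fluorescence titration in buffer. Ligand at 5 uM mixed with 20 uM pre-annealed DNA (95 °C for 10 min, slow cooling). Emission collected at 550-800 nm and monitored at 650 nm. Result reported as fold enhancement F/F0 over ligand alone.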

[8] = Drug uptake in living human HCT-116 cells at 4 uM incubated for 1 hrs by Hoechst33342 staining based analysis; assay type: ADME, cell-based; details: hct-116, 1 h
[9] = Drug uptake in living human HCT-116 cells assessed as increase in fluorescent signal in subnuclear region at 4 uM incubated for 1 hrs by Hoechst33342 staining based analysis; assay type: ADME, cell-based; details: hct-116, 1 h
BJ = assay: as §4; assay type: toxicity, cell-based; details: bj, 48 h; procedure, shortened: as §2
Quadruplex DNA [10] = assay: Binding affinity to mito 56 G4 DNA (unknown origin) at 5 uM by fluorescence titration based analysis; assay type: nucleic-acid assay
Procedure, shortened: (§6)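 Oligonucleotides were pre-annealed at 95 °C for 10 min, then cooled slowly. Ligand (5 uM) was mixed with 20 uM DNA in buffer. Emission was collected over 550–800 nm, and enhancement was taken at 650 nm as F/F0.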

Quadruplex DNA [11] = assay: Binding affinity to mito 81 G4 DNA (unknown origin) at 5 uM by fluorescence titration based analysis; assay type: nucleic-acid assay; procedure, shortened: as §5
Quadruplex DNA [12] = assay: Binding affinity to mito 29 G4 DNA (unknown origin) at 5 uM by fluorescence titration based analysis; assay type: nucleic-acid assay; procedure, shortened: as §6
Quadruplex DNA [13] = assay: Binding affinity to mito 05-15 G4 DNA (unknown origin) at 5 uM by fluorescence titration based analysis; assay type: nucleic-acid assay; procedure, shortened: as §6
Quadruplex DNA [14] = assay: Binding affinity to mito 132 G4 DNA (unknown origin) at 5 uM by fluorescence titration based analysis; assay type: nucleic-acid assay; procedure, shortened: as §6
Quadruplex DNA [15] = assay: Binding affinity to mito 05-18 G4 DNA (unknown origin) at 5 uM by fluorescence titration based analysis; assay type: nucleic-acid assay; procedure, shortened: as §6

| Compound | Kd (Quadruplex DNA [1]) [µM] | IC50 at 48 h [2] [µM] | Kd (DNA) [µM] | IC50 (HCT-116) [µM] | IC50 at 48 h [3] [µM] | Kd (Quadruplex DNA [4]) [µM] | IC50 (HepG2) [µM] | IC50 (HeLa) [µM] | Kd (Quadruplex DNA [5]) [µM] | IC50 (LoVo) [µM] | IC50 (PANC-1) [µM] | IC50 (MDA-MB-231) [µM] | Kd (Quadruplex DNA [6]) [µM] | other results |
| --- | --- | --- | --- | --- | --- | --- | --- | --- | --- | --- | --- | --- | --- | --- |
| CCn1c2ccccc2c2cc(/C=C/c3ccc4ccccc4[n+]3CCCCCCCC[n+]3c(/C=C/c4ccc5c(c4)c4ccccc4n5CC)ccc4ccccc43)ccc21 | 0.02 | > 40 | > 2 | 8.5 | > 40 | 0.21 | 25.3 | 32.1 | 0.52 | > 40 | > 40 | > 40 | 0.96 |  |
| C(=C\c1ccc2ccccc2[n+]1CCCCCCCC[n+]1c(/C=C/c2ccccc2)ccc2ccccc21)/c1ccccc1 | 0.29 | 28.3 | > 2 | > 40 | > 40 | 0.5 | > 40 | > 40 | 0.58 | > 40 | > 40 | > 40 | 1.02 |  |
| C(=C\c1ccc2ccccc2[n+]1CCCCCCCC[n+]1c(/C=C/c2c[nH]c3ccccc23)ccc2ccccc21)/c1c[nH]c2ccccc12 | 0.08 | > 40 | > 2 | 19.8 | > 40 | 0.23 | > 40 | 23.3 | 0.61 | > 40 | > 40 | > 40 | 0.25 |  |
| C(=C\c1ccc2ccccc2[n+]1CCCCCCCC[n+]1c(/C=C/c2ccc(N3CCOCC3)cc2)ccc2ccccc21)/c1ccc(N2CCOCC2)cc1 | 0.12 | > 40 | 1.86 | 29.2 | > 40 | 0.24 | > 40 | > 40 | 0.47 | 35.4 | > 40 | > 40 | 0.28 |  |
| CSc1ccc(/C=C/c2ccc3ccccc3[n+]2CCCCCCCC[n+]2c(/C=C/c3ccc(SC)cc3)ccc3ccccc32)cc1 | 0.05 | 34.7 | > 2 | 24.7 | > 40 | 0.34 | > 40 | > 40 | 0.46 | > 40 | > 40 | > 40 | 0.15 |  |
| C(=C\c1ccc2ccccc2[n+]1CCCCCCCC[n+]1c(/C=C/c2ccc(N3CCCC3)cc2)ccc2ccccc21)/c1ccc(N2CCCC2)cc1 | 0.13 | 31.1 | > 2 | 5.4 | 31.4 | 0.15 | > 40 | 22.1 | 0.17 | 15 | 20.5 | > 40 | 0.41 |  |
| C[n+]1c(/C=C/c2ccc(N3CCCCC3)cc2)ccc2ccccc21.[I-] |  |  |  |  |  |  |  |  |  |  |  |  |  | Activity (HFF-1): Toxic; Activity (Quadruplex DNA [7]): Active; Drug uptake [8]: Not Active; Drug uptake [9]: Active; Activity (HCT-116): inactive; Activity (BJ): Toxic; Activity (Quadruplex DNA [10]): Active; Activity (Quadruplex DNA [11]): Active; Activity (Quadruplex DNA [12]): Active; Activity (Quadruplex DNA [13]): Active; Activity (Quadruplex DNA [14]): Active; Activity (Quadruplex DNA [15]): Active |
| CN(C)c1ccc(/C=C/c2ccc3ccccc3[n+]2CCCCCCCC[n+]2c(/C=C/c3ccc(N(C)C)cc3)ccc3ccccc32)cc1 | 0.03 | 22.7 | > 2 | 17.2 | > 40 | 0.14 | > 40 | 29.5 | 0.13 | 15.4 | > 40 | > 40 | 0.11 |  |
| Cc1ccc(/C=C/c2ccc3ccccc3[n+]2CCCCCCCC[n+]2c(/C=C/c3ccc(C)cc3)ccc3ccccc32)cc1 | 0.07 | > 40 | > 2 | 27.4 | > 40 | 0.72 | > 40 | > 40 | 0.91 | > 40 | > 40 | > 40 | 1.17 |  |
| C(=C\c1ccc2ccccc2[n+]1CCCCCCCC[n+]1c(/C=C/c2cc3ccccc3[nH]2)ccc2ccccc21)/c1cc2ccccc2[nH]1 | 1.84 | > 40 | > 2 | 8 | > 40 | 0.14 | 37.3 | 34.6 | 0.22 | > 40 | > 40 | > 40 | > 2 |  |
| CCCC[n+]1c(/C=C/c2ccc(N3CCCCC3)cc2)ccc2ccccc21.[I-] |  |  |  |  |  |  |  |  |  |  |  |  |  | Activity (HFF-1): Toxic; Activity (Quadruplex DNA [7]): Active; Drug uptake [8]: Not Active; Drug uptake [9]: Active; Activity (HCT-116): inactive; Activity (BJ): Toxic; Activity (Quadruplex DNA [10]): Active; Activity (Quadruplex DNA [11]): Active; Activity (Quadruplex DNA [12]): Active; Activity (Quadruplex DNA [13]): Active; Activity (Quadruplex DNA [14]): Active; Activity (Quadruplex DNA [15]): Active |
